# Data from ChEMBL document CHEMBL2434966, “Novel N-4-piperazinyl-ciprofloxacin-chalcone hybrids: synthesis, physicochemical properties, anticancer and topoisomerase I and II inhibitory activity” (Eur J Med Chem, 2013).
# Tests used:
# Assay type in all cases: functional
# HCT-116 = test: Growth inhibition of human HCT116 cells after 48 hrs by sulforhodamine B assay; conditions: HCT-116, 48 h
# Procedure, shortened: (§1)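 NCI 60-panel five-dose test at 10-fold dilutions, 10^-4 to 10^-8 M, with 48 h continuous exposure and SRB protein read-out. Percent growth derived from time-zero, untreated-control and treated absorbances. GI50 is the concentration where [(Ti-Tz)/(C-Tz)]×100 = 50. TGI is taken at Ti = Tz. LC50 is taken at [(Ti-Tz)/Tz]×100 = -50.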
# BT-549 [1] = test: Growth inhibition of human BT549 cells after 48 hrs by sulforhodamine B assay; conditions: BT-549, 48 h; procedure, shortened: as §1
# SK-OV-3 = test: Growth inhibition of human SKOV3 cells after 48 hrs by sulforhodamine B assay; conditions: SK-OV-3, 48 h
# Procedure, shortened: (§2)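 NCI five-dose screen on the full 60-cell-line panel. Cells were given 10-fold dilutions from 10^-4 to 10^-8 M with continuous 48 h exposure, and growth was read by SRB staining. Percent growth was taken from time-zero, control and treated absorbances. GI50, TGI and LC50 were then derived, the GI50 being the concentration that gives a 50% lower net protein increase than control.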
# NCI-H322M = test: Growth inhibition of human NCI-H322M cells after 48 hrs by sulforhodamine B assay; conditions: for CC50: read-out: LC50 (the source's name); procedure, shortened: as §2
# M14 = test: Growth inhibition of human M14 cells after 48 hrs by sulforhodamine B assay; conditions: M14, 48 h; procedure, shortened: as §1
# HOP-62 [2] = test: Growth inhibition of human HOP62 cells after 48 hrs by sulforhodamine B assay; conditions: HOP-62, 48 h; procedure, shortened: as §1
# OVCAR-5 [3] = test: Growth inhibition of human OVCAR5 cells after 48 hrs by sulforhodamine B assay; conditions: OVCAR-5, 48 h; procedure, shortened: as §2
# K562 = test: Growth inhibition of human K562 cells after 48 hrs by sulforhodamine B assay; conditions: K562, 48 h; procedure, shortened: as §1
# SK-MEL-2 = test: Growth inhibition of human SK-MEL-2 cells after 48 hrs by sulforhodamine B assay; conditions: SK-MEL-2, 48 h; for CC50: read-out: LC50 (the source's name); procedure, shortened: as §2
# SF-268 = test: Growth inhibition of human SF268 cells assessed as cell growth at 10^-5 M after 48 hrs by sulforhodamine B assay; conditions: SF-268, 48 h, read-out: Activity
# Procedure, shortened: (§3)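 NCI 60-cell-line primary one-dose screen. Cells were exposed to a single 10^-5 M concentration for 48 h. The end point was sulforhodamine B protein staining, read spectrophotometrically. Results are reported as percent growth of treated cells relative to untreated control cells.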
# MDA-MB-468 = test: Growth inhibition of human MDA-MB-468 cells assessed as cell growth at 10^-5 M after 48 hrs by sulforhodamine B assay; conditions: MDA-MB-468, 48 h, read-out: Activity; procedure, shortened: as §3
# SK-MEL-5 [4] = test: Growth inhibition of human SK-MEL-5 cells after 48 hrs by sulforhodamine B assay; conditions: SK-MEL-5, 48 h; for CC50: read-out: LC50 (the source's name); procedure, shortened: as §2
# OVCAR-5 [5] = test: Growth inhibition of human OVCAR5 cells assessed as cell growth at 10^-5 M after 48 hrs by sulforhodamine B assay; conditions: OVCAR-5, 48 h, read-out: Activity; procedure, shortened: as §3
# SNB-75 = test: Growth inhibition of human SNB75 cells assessed as cell growth at 10^-5 M after 48 hrs by sulforhodamine B assay; conditions: SNB-75, 48 h, read-out: Activity
# Procedure, shortened: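 NCI primary one-dose screen: single concentration of 10^-5 M added to culture, 48 h incubation, SRB protein-dye endpoint. Percent growth of treated cells measured spectrophotometrically against untreated controls.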
# NCI-H522 = test: Growth inhibition of human NCI-H522 cells assessed as cell growth at 10^-5 M after 48 hrs by sulforhodamine B assay; conditions: NCI-H522, 48 h, read-out: Activity; procedure, shortened: as §3
# BT-549 [6] = test: Growth inhibition of human BT549 cells assessed as cell growth at 10^-5 M after 48 hrs by sulforhodamine B assay; conditions: BT-549, 48 h, read-out: Activity
# Procedure, shortened: (§4)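 NCI 60-cell-line primary screen. Single concentration of 10^-5 M, 48 h incubation. End point by sulforhodamine B protein staining read spectrophotometrically. Reported as percent growth of treated cells relative to untreated control cells.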
# HCT-15 = test: Growth inhibition of human HCT15 cells assessed as cell growth at 10^-5 M after 48 hrs by sulforhodamine B assay; conditions: HCT-15, 48 h, read-out: Activity; procedure, shortened: as §4
# MDA-MB-231 = test: Growth inhibition of human MDA-MB-231 cells after 48 hrs by sulforhodamine B assay; conditions: MDA-MB-231, 48 h; procedure, shortened: as §1
# 786-0 = test: Growth inhibition of human 786-0 cells after 48 hrs by sulforhodamine B assay; conditions: 786-0, 48 h; procedure, shortened: as §1
# SF-539 = test: Growth inhibition of human SF539 cells after 48 hrs by sulforhodamine B assay; conditions: SF-539, 48 h; for CC50: read-out: LC50 (the source's name); procedure, shortened: as §2
# SK-MEL-5 [7] = test: Growth inhibition of human SK-MEL-5 cells assessed as cell growth at 10^-5 M after 48 hrs by sulforhodamine B assay; conditions: SK-MEL-5, 48 h, read-out: Activity; procedure, shortened: as §3
# U-251 = test: Growth inhibition of human U251 cells after 48 hrs by sulforhodamine B assay; conditions: U-251, 48 h
# Procedure, shortened: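 NCI 60-cell panel, five concentrations (10-fold dilutions, 0.01–100 µM), 48 h continuous exposure; SRB protein stain read spectrophotometrically. Percent growth from time-zero, untreated-control and treated absorbances. GI50 is the concentration giving 50% lower net protein increase than control. Values beyond the tested range are reported as more or less than the highest or lowest concentration.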
# OVCAR-8 = test: Growth inhibition of human OVCAR8 cells assessed as cell growth at 10^-5 M after 48 hrs by sulforhodamine B assay; conditions: OVCAR-8, 48 h, read-out: Activity; procedure, shortened: as §3
# RPMI-8226 = test: Growth inhibition of human RPMI8226 cells assessed as cell growth at 10^-5 M after 48 hrs by sulforhodamine B assay; conditions: RPMI-8226, 48 h, read-out: Activity; procedure, shortened: as §3
# HOP-62 [8] = test: Growth inhibition of human HOP62 cells assessed as cell growth at 10^-5 M after 48 hrs by sulforhodamine B assay; conditions: HOP-62, 48 h, read-out: Activity; procedure, shortened: as §4
smiles,measurement,setting,value
COc1cc(/C=C/C(=O)c2ccc(NC(=O)CN3CCN(c4cc5c(cc4F)c(=O)c(C(=O)O)cn5C4CC4)CC3)cc2)cc(OC)c1OC,GI50,HCT-116,0.23 µM
same,TGI,HCT-116,0.69 µM
same,GI50,BT-549 [1],0.3 µM
same,LC50 (concentration giving 50% net cell kill),BT-549 [1],6.98 µM
same,TGI,BT-549 [1],1.17 µM
same,GI50,SK-OV-3,3.57 µM
same,LC50,SK-OV-3,> 100 µM
same,TGI,SK-OV-3,> 100 µM
same,GI50,NCI-H322M,0.29 µM
same,TGI,NCI-H322M,2.3 µM
same,CC50,NCI-H322M,> 100 µM
same,GI50,M14,0.77 µM
same,LC50 (concentration giving 50% net cell kill),M14,> 100 µM
same,TGI,M14,7.16 µM
same,GI50,HOP-62 [2],0.36 µM
same,LC50 (concentration killing 50% of starting cells),HOP-62 [2],56.9 µM
same,TGI,HOP-62 [2],11.4 µM
same,GI50,OVCAR-5 [3],1.87 µM
same,LC50,OVCAR-5 [3],> 100 µM
same,TGI,OVCAR-5 [3],7.36 µM
same,GI50,K562,0.27 µM
same,LC50 (concentration giving 50% net cell kill),K562,> 100 µM
same,TGI,K562,> 100 µM
same,GI50,SK-MEL-2,1.98 µM
same,TGI,SK-MEL-2,5.38 µM
same,CC50,SK-MEL-2,43.7 µM
same,growth at 10 µM,SF-268,-1.11%
same,growth at 10 µM,MDA-MB-468,-1.82%
same,GI50,SK-MEL-5 [4],1.06 µM
same,TGI,SK-MEL-5 [4],4.06 µM
same,CC50,SK-MEL-5 [4],> 100 µM
same,growth at 10 µM,OVCAR-5 [5],16.9%
same,growth at 10 µM,SNB-75,76.6%
same,growth at 10 µM,NCI-H522,-71.5%
same,growth at 10 µM,BT-549 [6],-86.7%
same,growth at 10 µM,HCT-15,18.2%
same,GI50,MDA-MB-231,0.51 µM
same,LC50 (50% lethal concentration),MDA-MB-231,> 100 µM
same,GI50,786-0,0.6 µM
same,LC50,786-0,7.7 µM
same,TGI,786-0,2.38 µM
same,GI50,SF-539,0.49 µM
same,TGI,SF-539,2.62 µM
same,CC50,SF-539,> 100 µM
same,growth at 10 µM,SK-MEL-5 [7],-42.9%
same,GI50,U-251,0.33 µM
same,LC50 (concentration killing 50% of cells),U-251,12.9 µM
same,TGI,U-251,1.29 µM
same,growth at 10 µM,OVCAR-8,4.74%
same,growth at 10 µM,RPMI-8226,-18.8%
same,growth at 10 µM,HOP-62 [8],4.38%
O=C(CN1CCN(c2cc3c(cc2F)c(=O)c(C(=O)O)cn3C2CC2)CC1)Nc1ccc(C(=O)/C=C/c2ccccc2)cc1,GI50,HCT-116,0.66 µM
same,LC50,HCT-116,9.55 µM
same,TGI,HCT-116,2.68 µM
same,GI50,BT-549 [1],3.56 µM
same,LC50 (concentration giving 50% net cell kill),BT-549 [1],> 100 µM
same,TGI,BT-549 [1],> 100 µM
same,GI50,SK-OV-3,27.3 µM
same,LC50,SK-OV-3,> 100 µM
same,TGI,SK-OV-3,> 100 µM
same,GI50,NCI-H322M,4.04 µM
same,TGI,NCI-H322M,58.7 µM
same,CC50,NCI-H322M,> 100 µM
same,GI50,M14,5.22 µM
same,LC50 (concentration giving 50% net cell kill),M14,> 100 µM
same,TGI,M14,> 100 µM
same,GI50,HOP-62 [2],4.46 µM
same,LC50 (concentration killing 50% of starting cells),HOP-62 [2],> 100 µM
same,TGI,HOP-62 [2],> 100 µM
same,GI50,OVCAR-5 [3],5.35 µM
same,LC50,OVCAR-5 [3],> 100 µM
same,TGI,OVCAR-5 [3],> 100 µM
same,GI50,K562,3.07 µM
same,LC50 (concentration giving 50% net cell kill),K562,> 100 µM
same,TGI,K562,> 100 µM
same,GI50,SK-MEL-2,2.94 µM
same,TGI,SK-MEL-2,11.3 µM
same,CC50,SK-MEL-2,> 100 µM
same,growth at 10 µM,SF-268,37%
same,growth at 10 µM,MDA-MB-468,33.8%
same,GI50,SK-MEL-5 [4],2.74 µM
same,TGI,SK-MEL-5 [4],13 µM
same,CC50,SK-MEL-5 [4],> 100 µM
same,growth at 10 µM,OVCAR-5 [5],82.6%
same,growth at 10 µM,SNB-75,61.8%
same,growth at 10 µM,NCI-H522,10.6%
same,growth at 10 µM,BT-549 [6],9.61%
same,growth at 10 µM,HCT-15,56.8%
same,GI50,MDA-MB-231,1.84 µM
same,LC50 (50% lethal concentration),MDA-MB-231,> 100 µM
same,TGI,MDA-MB-231,5.13 µM
same,GI50,786-0,4.5 µM
same,LC50,786-0,> 100 µM
same,TGI,786-0,> 100 µM
same,GI50,SF-539,3.6 µM
same,TGI,SF-539,> 100 µM
same,CC50,SF-539,> 100 µM
same,growth at 10 µM,SK-MEL-5 [7],13.6%
same,GI50,U-251,2.92 µM
same,LC50 (concentration killing 50% of cells),U-251,> 100 µM
same,TGI,U-251,> 100 µM
same,growth at 10 µM,OVCAR-8,6.3%
same,growth at 10 µM,RPMI-8226,2.45%
same,growth at 10 µM,HOP-62 [8],59.4%
